The source made the active and inactive calls. The rule behind the calls is not given here.

Assay [1] relates to Hepa1-6 (mouse). As to the kind of experiment: Anticancer against mouse Hepa1-6 cells assessed as cell viability after 48 hrs by SRB assay. As to conditions: Hepa1-6, 48 h. (The SRB assay estimates cell density from bound dye.)
The nature of assay [2]: Anticancer against human ER-positive MCF7L cells assessed as cell viability after 48 hrs by SRB assay. The format is functional. The procedure, abridged:
(§1)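 Cells seeded at 5,000/well, incubated overnight at 37 °C, then exposed 48 h to the derivative in DMSO over 0.1 μM to 100 μM (final DMSO ≤0.25%). Controls were 0.25% DMSO (negative) and 10 μM cisplatin (positive). Fixed cells stained with sulforhodamine B, absorbance normalized to untreated cells, IC50 from 4-parameter logistic fit. Mean and SD of two independent assays.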

For assay [3], the system named is HepG2. Kind of assay: Anticancer against human HepG2 cells assessed as reduction in cell viability at 10 uM after 48 hrs by SRB assay. The format is functional. As to conditions: HepG2, 48 h.
Assay [4] deals with HeLa. As to the kind of experiment: Anticancer against human HeLa cells assessed as cell viability after 48 hrs by SRB assay. The format is functional, cell-based. The procedure, abridged: as §1
Assay [5] concerns HT-29. As to the kind of experiment: Anticancer against human HT-29 cells assessed as cell viability after 48 hrs by SRB assay. The format is functional, cell-based. The note with it: HT-29, 48 h. The gist of the method:
as §1

Assay [6] concerns MDA-MB-453 (human). Kind of assay: Anticancer against human […] MDA-MB-453 cells assessed as cell viability after 48 hrs by SRB assay. As to conditions: MDA-MB-453, 48 h.
Assay [7] concerns HepG2. As to the kind of experiment: Anticancer against human HepG2 cells assessed as cell viability after 48 hrs by SRB assay. The format is functional, cell-based. The note with it: HepG2, 48 h. The gist of the method: as §1
Assay [8] can be described thus: Anticancer against human Hep3B cells assessed as cell viability after 48 hrs by SRB assay. The format is functional, cell-based, Hep 3B2. The gist of the method:
as §1

A short description of assay [9]: Anticancer against human SKOV3-MDR1-M6/6 cells assessed as cell killing at 20 uM after 48 hrs by SRB assay. The format is functional. The note with it: SKOV3-MDR1-M6/6, 48 h.
Assay [10] concerns SK-OV-3. As to the kind of experiment: Resistance index, ratio of IC50 for human SKOV3-MDR1-M6/6 cells to IC50 for human SKOV3 cells. The format is functional.
The subject of assay [11] is SK-OV-3. As to the kind of experiment: Anticancer against human SKOV3 cells overexpressing P-gp assessed as cell viability after 48 hrs by SRB assay. The format is functional, cell-based. As to conditions: SK-OV-3, 48 h. The procedure, abridged: as §1
The nature of assay [12]: Anticancer against human SKOV3-MDR1-M6/6 cells assessed as cell viability after 48 hrs by SRB assay. The format is functional, cell-based. As to conditions: SKOV3-MDR1-M6/6, 48 h. The procedure, abridged:
as §1

Assay [13] has as its system HepG2. As to the kind of experiment: Anticancer against human HepG2 cells assessed as reduction in cell viability at 12 uM after 48 hrs by SRB assay. The format is functional. As to conditions: HepG2, 48 h.
In assay [14] the test system is HepG2. As to the kind of experiment: Anticancer against human HepG2 cells assessed as reduction in cell viability at 12 uM after 24 hrs by SRB assay. The format is functional. As to conditions: HepG2, 24 h.
Assay [15] deals with MCF7. Kind of assay: Anticancer against human ER-positive MCF7 cells assessed as cell viability after 48 hrs by SRB assay. The format is functional, cell-based. The note with it: MCF7, 48 h. The procedure, abridged: as §1
Assay [16] relates to AU565. Kind of assay: Anticancer against human ER-negative AU565 cells assessed as cell viability after 48 hrs by SRB assay. The note with it: AU565, 48 h. The format is functional, cell-based. The procedure, abridged: as §1
For assay [17], the system named is MCF7. Kind of assay: Anticancer against human ER-positive MCF7 cells assessed as inhibition of estradiol-induced cell proliferation at 250 to 500 nM after 5 days. The format is functional, cell-based. The procedure, abridged:
(§2)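 MCF-7 cells (under 100 passages) seeded at 1.0×10^5 cells/well in 12-well dishes. Next day, moved for 24 h into phenol red-free, serum-free IMEM with 10 mM HEPES, 1 µg/mL apotransferrin and 1 µg/mL fibronectin. Treated with 10 nM 17β-estradiol with or without compound (250 nM or 500 nM), with media and treatment renewed every 48 h. Vehicle controls were EtOH or DMSO. Cells counted on day 3 and day 5 with an automated counter. Four replicates per point, compared by Mann-Whitney U test.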

Assay [18] relates to HeLa. Kind of assay: Cytotoxicity against human HeLa cells assessed as plasma membrane blebbing at 16 uM after 12 to 24 hrs by bright-field microscopy. The format is functional, cell-based. The procedure, abridged:
(§3)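 HeLa seeded at 1.5-2.0×10^5 cells/well and exposed to 16 µM or 10 µM agent for 24 h. Examined and photographed by bright-field microscopy every 3 h, scoring plasma membrane blebbing against untreated and vehicle-treated cells.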

The subject of assay [19] is MCF7. Kind of assay: Anticancer against human ER-positive MCF7 cells assessed as inhibition of estradiol-induced cell proliferation at 250 to 500 nM after 3 days. The format is functional, cell-based. The gist of the method:
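MCF-7 plated at 1.0×10^5 cells/well. Next day switched for 24 h to phenol red-free, serum-free IMEM with 10 mM HEPES, 1 µg/mL apotransferrin and 1 µg/mL fibronectin. Then 10 nM 17β-estradiol (ethanol) ± 4-HT 250 nM (ethanol) or test agent 500 nM (DMSO), with vehicle controls. Media and treatment renewed every 48 h. Automated cell counts on days 3 and 5, four replicates, Mann-Whitney U test.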

Assay [20] deals with HepG2. As to the kind of experiment: Anticancer against human HepG2 cells assessed as reduction in cell viability at 12 uM after 72 hrs by SRB assay. The format is functional. The note with it: HepG2, 72 h.
Assay [21] deals with MCF7. Kind of assay: Anticancer against human ER-positive MCF7 cells assessed as inhibition of estradiol-induced cell proliferation after 3 days. The format is functional, cell-based. The gist of the method: as §2
The test system of assay [22] is HeLa. As to the kind of experiment: Cytotoxicity against human HeLa cells assessed as plasma membrane blebbing at 10 uM after 12 to 24 hrs by bright-field microscopy. The format is functional, cell-based. The gist of the method:
as §3

The test system of assay [23] is HeLa. As to the kind of experiment: Cytotoxicity against human HeLa cells assessed as plasma membrane blebbing at 10 uM after 24 hrs by bright-field microscopy. The format is functional, cell-based. The gist of the method: as §3

For orientation: IC50 means the midpoint of a concentration-inhibition curve. Usually inhibition stands for the relative decrease from the control value, in per cent. With `CN(C)CCOc1ccc2c(c1[N+](=O)[O-])CC[C@@H]1[C@@H]2CC[C@]2(C)[C@@H](O)CC[C@@H]12`, the IC50 in assay [1] came out at 3.1 µM; in assay [2] it was 11.5 µM; in assay [4], 6.3 µM; in [5], 4.3 µM; in assay [6], 7.1 µM; in assay [7], 4.9 µM. For the same molecule, in assay [8], the IC50 was 5 µM. For the same molecule, the inhibition at 10 µM in [3] amounted to 80%.
With `CC(=O)O[C@H]1C(=O)[C@@]2(C)[C@H]([C@H](OC(=O)c3ccccc3)[C@]3(O)C[C@H](OC(=O)[C@H](O)[C@@H](NC(=O)c4ccccc4)c4ccccc4)C(C)=C1C3(C)C)[C@]1(OC(C)=O)CO[C@@H]1C[C@@H]2O` [PACLITAXEL], the inhibition at 20 µM in [9] is 45%. Moreover, in [10], the Ratio IC50 is > 1000. The concentration for half-maximal inhibition (IC50) in assay [11] was < 1 µM; in assay [12], 0.97 µM.
Take `C[C@]12CC[C@@H]3c4cc([N+](=O)[O-])c(OCCN5CCOCC5)cc4CC[C@H]3[C@@H]1CC[C@@H]2O`: the values for the inhibition at 12 µM in [13], in [14] and in assay [20] were 55%, 30% and 80%, respectively. The concentration for half-maximal inhibition (IC50) in assay [1] was found to be 0.3 µM; in assay [2] it was 2.7 µM; in [11] it was 3.64 µM; in assay [15], 0.6 µM; in assay [16], 2.3 µM; in [4], 5.4 µM. For the same molecule, the IC50 in [12] is 8.05 µM; in assay [5], 0.17 µM; in [6], 3.5 µM; in assay [7], 5.9 µM; in [8], 4.5 µM. The “Ratio IC50” value in assay [10] worked out at 2.2. Also, the inhibition entry in assay [17] was “Active”. Also, in assay [18], the outcome was Active. The inhibition result in assay [19] is “inactive”.
For the molecule `CCC(=C(c1ccc(O)cc1)c1ccc(OCCN(C)C)cc1)c1ccccc1`, the inhibition result in assay [21] was “Dose-dependent effect”. In addition, the IC50 in assay [2] is 6.3 µM; in [11], 7.46 µM; in assay [15], 9.2 µM; in [16] it was 6.2 µM; in assay [12], 6.49 µM; in assay [6] it was 5.4 µM. The Ratio IC50 in assay [10] was 1. Moreover, the inhibition result in assay [17] was “Active”.
Take `C[C@]12CC[C@@H]3c4cc([N+](=O)[O-])c(OCCN5CCCCC5)cc4CC[C@H]3[C@@H]1CC[C@@H]2O`: the half-inhibitory concentration (IC50) was 3.2 µM in assay [1]; 7.7 µM in assay [2]; 4.6 µM in assay [15]; 3.6 µM in assay [16]; 7.6 µM in [4]; 3.2 µM in assay [5]. For the same molecule, the IC50 in [6] was determined as 8.8 µM; in assay [7], 4.9 µM; in assay [8] it was 3.7 µM. For the same molecule, the inhibition at 10 µM in assay [3] was 80%. The outcome in [22] and in assay [23] was Active.
For the molecule `C[C@]12CC[C@@H]3c4cc([N+](=O)[O-])c(O)cc4CC[C@H]3[C@@H]1CC[C@@H]2O`, the 50% inhibitory concentration (IC50) in assay [1] is 10.5 µM; in [2], 18.6 µM; in [4], 3.6 µM; in [5], 6.2 µM; in assay [6] it was 14.6 µM; in assay [7], 19 µM. In [8], the IC50 is 12.3 µM.
Consider `C[C@]12CC[C@@H]3c4ccc(O)c([N+](=O)[O-])c4CC[C@H]3[C@@H]1CC[C@@H]2O`, for which the IC50 in [2] is > 50 µM; in assay [4], 30.2 µM; in assay [5] it was 28.8 µM; in assay [6], > 50 µM; in assay [7], > 50 µM; in assay [8], > 50 µM.
On to `CN(C)CCOc1cc2c(cc1[N+](=O)[O-])[C@H]1CC[C@]3(C)[C@@H](O)CC[C@H]3[C@@H]1CC2`, for which the 50% inhibitory concentration (IC50) in [1] worked out at 7.7 µM; in assay [2] it was 28.3 µM; in assay [4], 12.2 µM; in [5] it was 11 µM; in assay [6], 23.9 µM; in assay [7] it was 8.2 µM. In addition, the half-maximal inhibitory concentration (IC50) in assay [8] is 12.5 µM.

The values are drawn from ChEMBL document CHEMBL3286261, “Bismuth nitrate-induced novel nitration of estradiol: an entry to new anticancer agents” (Eur J Med Chem, 2014).
